Assay outcomes as filed in PubChem BioAssay.
FLuc act counter – firefly luciferase counter-screen for stimulation assays; 200,000 tested, under 10 active; activation factor at 10 µM; ATPlite luciferase biochemical, luminescence, 10 min; 0 = ATP-free wells, 1 = DMSO control; AID 1027; P08659;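 active = luciferase activation factor, scaled between plate controls, of at least 2 with compound at 10 µM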
Target sequence (P08659 whole entry, looked up): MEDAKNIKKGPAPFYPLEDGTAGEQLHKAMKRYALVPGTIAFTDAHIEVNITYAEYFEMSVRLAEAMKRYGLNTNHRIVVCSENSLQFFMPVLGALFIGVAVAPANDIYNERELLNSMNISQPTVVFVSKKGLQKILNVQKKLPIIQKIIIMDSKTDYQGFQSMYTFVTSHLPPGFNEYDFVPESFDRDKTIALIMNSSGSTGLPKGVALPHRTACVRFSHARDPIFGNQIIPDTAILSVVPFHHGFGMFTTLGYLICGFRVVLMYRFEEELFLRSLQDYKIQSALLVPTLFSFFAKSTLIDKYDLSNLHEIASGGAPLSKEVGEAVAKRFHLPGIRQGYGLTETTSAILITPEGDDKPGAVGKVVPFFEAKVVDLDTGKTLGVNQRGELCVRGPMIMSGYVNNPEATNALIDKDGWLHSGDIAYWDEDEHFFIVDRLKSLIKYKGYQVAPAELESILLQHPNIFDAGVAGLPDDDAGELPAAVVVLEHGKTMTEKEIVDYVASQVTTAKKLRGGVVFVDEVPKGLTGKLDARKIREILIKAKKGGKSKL
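test system = cell-free luciferase reagent | medium = PBS as buffer for the ATP substrate | dosing = test compounds dosed from 2 mM stocks in 100% DMSO | incubation = 10 min at ambient temperature | detection = luminescence measurement of luciferase light output | benchmarks = low control with PBS replacing ATP, high control enzyme plus ATP without compound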
beta cell repl – MIN6 beta-cell proliferation induction; MIN6 cells proliferation, ATPlite luminescence, 48 h; cells starved in 0.2% serum; 100% = growth in 10% serum; proliferation, % at 10 µM; 330,000 tested, 0.29% active; AID 2380;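 active = compounds whose signal lies at least 3.5 SD above the mean of all wells on their plate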;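 also: 0% = DMSO-treated cells in low-serum medium and 100% = 10% serum control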
FLuc inh counter – Photinus pyralis luciferase inhibition counter-screen; AID 1006; inhibition, % at 10 µM; ATPLite firefly luciferase biochemical luminescence, 10 min; P08659; 200,000 tested, 1.5% active;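 active = inhibition above about 50% when tested at 10 µM, limit read from the data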
C8 TRAIL sens – sensitizes caspase-8 expressing cells to TRAIL; NB7+C8 cells + TRAIL, ATPlite viability luminescence; inhibition (viability loss, TRAIL sensitization), % at 10 µM; 360,000 tested, 1% active; AID 624354;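 active = compounds causing at least 50% loss of cell viability in the single-dose screen, relative to plate controls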
iPSC survival up – increases survival of single human iPS cells; survival enhancement, % at 20 µM; AID 602274; hiPSC single-cell survival, ATPlite luminescence; 100% = ROCK inhibitor wells, 0% = DMSO; 360,000 tested, 0.044% active; in the data active = survival enhancement above about 18%;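 also: cells exposed to compounds for 16 hours before the ATP read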
PPC-1+TRAIL kill – PPC-1 cancer cell killing with TRAIL present. PPC-1 cells + TRAIL, ATPLite viability luminescence. cell killing (% activity), % at 4 µM or 5 µM. 220,000 tested, 0.41% active;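 active = cell killing above 50% in the first pass at 4 µM, then a duplicate retest at 5 µM averaging 50% or more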;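 also: plate controls were cells with TRAIL plus DMSO for no effect and medium-only wells lacking cells for full effect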
* hit, by the source's call; . = no result given. Sampled rows, rich in hits. Any-hit rate of the full collection: about 1.8%.

SMILES	FLuc act counter	beta cell repl	FLuc inh counter	C8 TRAIL sens	iPSC survival up	PPC-1+TRAIL kill
COc1ccccc1C1CC(=O)Nc2cc(C)c(C)cc21 (centres undefined)	.	1.0	.	20.9	-0.7	.
COc1cccc(C=Nc2ccccc2C#N)c1O	0.1	0.0	88.9*	-0.6	-0.4	14.4
COc1cccc(-c2cc(C(=O)Nn3cnnc3)c3ccccc3n2)c1	0.2	-4.4	82.5*	52.4*	-3.4	18.8
Cc1ccc(CN2CCN(/N=C/c3cccs3)CC2)cc1	1.1	0.6	-6.2	-7.5	0.7	11.4
CCN(CC(=O)Nc1c(F)cccc1F)C(=O)CCN1C(=O)c2cccc([N+](=O)[O-])c2C1=O	.	-3.4	.	25.7	0.1	.
COc1ccc(-n2nnnc2C(c2ccnc3ccccc23)N2CCN(C/C=C/c3ccccc3)CC2)cc1 (centres undefined)	.	.	.	-14.4	-2.3	.
CCSc1c([N+](=O)[O-])c(=O)n(-c2ccccc2)c2ccccc12	.	-3.3	.	-9.7	-0.2	.
COCCNC(=S)N/N=C/c1c2ccccc2cc2ccccc12	.	-3.2	.	1.4	-0.5	.
O=c1ccn([C@@H]2O[C@H](CNCc3cccn3-c3nccs3)[C@@H](O)[C@H]2O)c(=O)[nH]1	.	.	.	-7.3	-0.7	.
CC1=NN(c2ccc([N+](=O)[O-])cc2)C(=O)/C1=C\N(C)C	0.5	-3.1	51.7*	4.8	-1.8	26.0
Cc1ccc(OC(C)C(=O)Nc2ccc(S(=O)(=O)N3CCOCC3)cc2)cc1 (centres undefined)	.	3.6	.	-4.1	0.5	.
Cc1cc(C)cc(NS(=O)(=O)c2ccc3c(c2)c(=O)n(C)c(=O)n3C)c1	1.1	-2.0	-9.9	79.7*	1.3	16.6
Cc1[nH]n(C(N)=S)c(=O)c1N=Nc1ccc2ccccc2c1	0.4	.	62.6*	20.6	-1.6	33.2
CC(=O)NC12CC3CC(C1)CC(C(=O)OCC(=O)c1ccc4c(c1)OCCO4)(C3)C2	0.4	-3.4	57.8*	4.5	-0.8	31.1
Cc1nn(-c2ccccc2)c(Cl)c1/C=N/NC(=O)c1[nH]ncc1Br	.	-4.0	.	72.7*	-0.7	.
Cc1cc(O)c(/C=N/Nc2ccc(Cl)cc2)c(=O)o1	0.1	2.6	89.2*	-0.6	0.2	-4.1
O=S(=O)(Nc1ccc(-c2ccc3nncn3n2)cc1)c1cc(F)ccc1F	.	9.5	.	1.0	-0.3	.
Fc1ccc(OCc2nc3ccccc3s2)cc1	0.4	-1.5	64.0*	26.2	-1.5	22.3
O=C(Nc1ccc(Cl)cc1)Nc1ccc(Cl)c(Cl)c1	.	-6.8	.	.	.	.
CN(C)c1ccc(/C=C2\N=C(c3ccc(Cl)c([N+](=O)[O-])c3)NC2=O)cc1	0.8	-5.3	15.8	31.6	-4.7	14.2
O=C(O)[C@@H]1Cc2ccccc2N1	.	-0.2	.	16.4	0.2	15.1
CC(C)OC(=O)c1sc2nc(-c3ccccc3)ccc2c1N	0.3	-4.0	72.7*	54.4*	-2.6	32.2
Cc1ccc(-c2cc(C(=O)N3CCN(c4ncccn4)CC3)c3ccccc3n2)cc1	0.4	-3.1	62.0*	66.8*	-3.4	43.6
Cn1c(/N=C/c2ccc3c(c2)OCO3)nc2ccccc21	0.1	-3.1	90.9*	-4.1	1.2	1.9
COC(=O)c1c(N)sc(C(=O)NCCc2ccccc2)c1C	.	-4.0	.	74.8*	-0.2	.
SMILES	FLuc act counter	beta cell repl	FLuc inh counter	C8 TRAIL sens	iPSC survival up	PPC-1+TRAIL kill
O=[N+]([O-])c1ccc(CS(=O)c2ccccc2)cc1 (centres undefined)	.	.	.	-10.3	2.1	.
O=C1/C(=C/N(C(=O)c2ccco2)c2ccc(Br)cc2)Sc2ccccc21	0.2	-2.4	82.8*	56.9*	-2.0	15.2
CN(C)c1ccc(N=Nc2ccccc2C(=O)OCC(=O)N(C)c2ccccc2)cc1	0.3	-5.3	65.3*	31.6	-1.2	32.9
O=C(CSc1ncnc2nc[nH]c12)c1ccc(Cl)cc1	.	-3.7	.	74.4*	2.4	.
O=C(CCl)N(C/C=C/c1ccccc1)c1ccc2c(c1)OCCO2	0.9	-5.6	10.3	91.6*	-0.3	14.3
O=C1c2ccccc2C(=O)N1/N=C/c1ccc(O)c(O)c1	0.3	-2.0	74.4*	7.8	0.4	14.1
CC(=O)c1c(C)[nH]c(C(=O)CSc2nnc(-c3ccco3)o2)c1C	1	-1.0	-4.5	14.9	0.0	11.1
CC(C)(C)c1ccc(C(=O)O/N=C(\N)c2ccccc2)cc1	.	-5.1	.	92.6*	-0.4	.
O=C(NC(=S)Nc1ccc2c(c1)OCCO2)c1ccccc1	0.3	-2.0	68.3*	27.4	-3.0	11.2
O=C(O)c1ccccc1C(=O)Nc1cccc([N+](=O)[O-])c1	.	3.0	.	11.0	-0.2	12.6
CC1(C)Oc2ccc(NC(=O)c3ccco3)cc2O1	0.4	-5.8	63.4*	27.6	-6.0	28.0
O=C(CC1CCCCC1)Nc1ccc(-c2ccc3nncn3n2)cc1	1.1	-2.0	-5.2	-15.3	0.4	0.9
CCCCCc1c(-c2cccc(OC)c2)ncn1CCc1ccccc1OC	.	.	.	42.9	0.7	.
Cn1c2ccc(F)cc2c2nnc(SCC(=O)Nc3cccc(O)c3)nc21	.	-3.1	.	12.5	-0.6	.
Cc1ccc(-n2nc(C)c3c(C)cc(=O)[nH]c32)cc1	1	-2.2	-4.0	-7.7	21.9*	4.1
Cc1ccc(S(=O)(=O)N2C[C@H]3C(=O)C[C@@H](c4cccc(Cl)c4)N(S(=O)(=O)c4ccc(C)cc4)[C@H]3C[C@H]2c2cccc(Cl)c2)cc1	.	.	.	-8.1	-0.9	.
CN=c1scc(C)n1/N=C/c1ccc(O)cc1	0.5	-4.0	54.0*	38.8	-3.2	40.9
CSc1nnc(NC(=O)c2ccc(S(=O)(=O)N(C)C)cc2)s1	0.4	-4.5	60.5*	39.5	-2.1	20.7
O=C(NCc1cc(C(F)(F)F)cc(C(F)(F)F)c1)C1CC(c2ccccc2C(F)(F)F)=NO1 (centres undefined)	.	-5.7	.	.	.	.
COc1ncccc1-c1nnn(-c2ccc(C)cc2)n1	0.3	-4.0	66.0*	38.1	-1.3	24.1
C(=N\c1nc2ccccc2[nH]1)/c1cccs1	0.3	-1.6	70.8*	-7.4	2.2	12.4
c1ccc(Nc2ccccn2)cc1	1	1.1	-1.9	-5.7	-3.6	18.0
COc1ccc(N2CCN(C(=O)CNC(=O)c3nn(-c4ccc(OC)cc4)c(=O)c4ccccc34)CC2)cc1	.	0.0	.	1.7	-0.6	.
Cc1cccc(NC(=O)c2ccc3c(c2)OCCO3)c1	.	-4.0	.	87.0*	-0.7	.
COc1ccc(C=NNC(=S)NN=Cc2ccc(OC)c(OC)c2)cc1OC	.	.	.	12.0	0.1	.
Cc1cccc(-c2nnc3n2N=C(c2ccccc2Br)CS3)c1	1	7.3*	-3.0	14.5	-2.3	16.2
Cc1nn(-c2ccccc2)c(Cl)c1/C=N/NC(=O)c1ccccc1NS(=O)(=O)c1cccs1	0.9	0.0	8.4	7.7	-0.3	-3.4
Cc1nn(-c2ccccc2)c(Cl)c1/C=N/NC(=O)c1ccc(NS(=O)(=O)c2cccs2)cc1	0.3	-4.7	70.9*	.	.	49.5
Nc1[nH]c(N=NC(=O)c2ccccc2O)c2ccccc12	0.1	-3.5	85.4*	72.2*	-2.4	46.5
